Measurements from ChEMBL document CHEMBL1131066, “2-Substituted aminopyrido[2,3-d]pyrimidin-7(8H)-ones. structure-activity relationships against selected tyrosine kinases and in vitro and in vivo anticancer activity” (J Med Chem, 1998).
pIC50: −log10 of the molar value.

How the values were obtained:
[1] = tested on: A-431; test: Difference in days for treated (T) and control (C) A431 cell tumors to reach 750 mg in mice at 5 mg/kg peroral dose, days 7-21 administration; assay type: functional, Mus musculus; conditions: route oral
How it was run: (§1)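 Nude mice (NCr nu/nu), 18–22 g, 6–8 per group, randomized and implanted with serially passaged tumor fragments in the right axilla on day 0. Dosed by average cage weight. Vehicle was 50 mM sodium lactate buffer, pH 4.0, or a 0.5% methyl cellulose suspension for one compound. Cisplatin was given in saline. T − C is the difference in days for treated and control tumors to reach 750 mg.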

[2] = tested on: MCF7; test: Difference in days for treated (T) and control (C) MCF-7 cell tumors to reach 750 mg in mice at 5 mg/kg peroral dose, days 1-15 administration; assay type: functional, Mus musculus; conditions: route oral; how it was run: as §1
[3] = tested on: COLO 205; test: Ratio of treated and control COLO 205 cell tumor mass in mice at […] peroral dose, days 9-23 administration; assay type: functional, Mus musculus; conditions: route oral
[4] = tested on: SK-OV-3; test: Weight change of SK-OV-3 cell tumors in mice at […] peroral dose, days 15-29 administration; assay type: functional, organism-based; set-up: dose 8.9 mg/kg
[5] = target: Platelet-derived growth factor receptor (PDGFr) (Rattus norvegicus, UniProt P20786+Q05030); test: Inhibition of PDGF-induced autophosphorylation of PDGF-R in C6 cells
[6] = tested on: MCF7; test: Net reduction in tumor burden between first and last treatments of MCF-7 cells in mice at 5 mg/kg peroral dose, days 1-15 administration; assay type: functional, Mus musculus; conditions: route oral
How it was run: (§2)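 NCr nu/nu nude mice (18–22 g, 6–8 per group, randomized) had tumor fragments, kept by serial passage in nude mice, implanted in the right axilla on day 0. Mice were dosed by average cage weight on the listed days, over a range from toxic to ineffective doses. Vehicle was 50 mM sodium lactate pH 4.0 or 0.5% methyl cellulose suspension. Net log cell kill was taken between first and last treatments.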

[7] = tested on: NIH3T3; test: Inhibition of NIH3T3 proliferation by sulforhodamine B assay; assay type: functional, cell-based, Mus musculus; conditions: Mus musculus, NIH3T3
[8] = tested on: A-431; test: Ratio of treated and control A431 cell tumor mass in mice at 5 mg/kg peroral dose, days 7-21 administration; assay type: functional, Mus musculus; conditions: route oral
How it was run: (§3)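 Nude mice (NCr nu/nu), 6–8 per group, 18–22 g, tumor fragments implanted in right axilla on day 0 (A431, C6, MCF-7, or NIH3T3 carrying human PDGF receptor), dosed by average cage weight; vehicle 50 mM sodium lactate buffer pH 4.0 unless suspended in 0.5% methyl cellulose. %T/C = median treated/median control tumor mass ×100, last therapy day.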

[9] = tested on: C6; test: Ratio of treated and control C6 glioma cell tumor mass in mice at 10 mg/kg peroral dose, days 1-15 administration; assay type: functional, Mus musculus; conditions: route oral; how it was run: as §3
[10] = tested on: COLO 205; test: Net reduction in tumor burden between first and last treatments of COLO 205 cell tumors in mice at […] peroral dose, days 9-23 administration; assay type: functional, Mus musculus; conditions: route oral
[11] = target: Fibroblast growth factor receptor 1 (Homo sapiens, UniProt P11362); test: Inhibition of fibroblast growth factor receptor (FGFr)
Chain of Fibroblast growth factor receptor 1 (P11362 whole entry): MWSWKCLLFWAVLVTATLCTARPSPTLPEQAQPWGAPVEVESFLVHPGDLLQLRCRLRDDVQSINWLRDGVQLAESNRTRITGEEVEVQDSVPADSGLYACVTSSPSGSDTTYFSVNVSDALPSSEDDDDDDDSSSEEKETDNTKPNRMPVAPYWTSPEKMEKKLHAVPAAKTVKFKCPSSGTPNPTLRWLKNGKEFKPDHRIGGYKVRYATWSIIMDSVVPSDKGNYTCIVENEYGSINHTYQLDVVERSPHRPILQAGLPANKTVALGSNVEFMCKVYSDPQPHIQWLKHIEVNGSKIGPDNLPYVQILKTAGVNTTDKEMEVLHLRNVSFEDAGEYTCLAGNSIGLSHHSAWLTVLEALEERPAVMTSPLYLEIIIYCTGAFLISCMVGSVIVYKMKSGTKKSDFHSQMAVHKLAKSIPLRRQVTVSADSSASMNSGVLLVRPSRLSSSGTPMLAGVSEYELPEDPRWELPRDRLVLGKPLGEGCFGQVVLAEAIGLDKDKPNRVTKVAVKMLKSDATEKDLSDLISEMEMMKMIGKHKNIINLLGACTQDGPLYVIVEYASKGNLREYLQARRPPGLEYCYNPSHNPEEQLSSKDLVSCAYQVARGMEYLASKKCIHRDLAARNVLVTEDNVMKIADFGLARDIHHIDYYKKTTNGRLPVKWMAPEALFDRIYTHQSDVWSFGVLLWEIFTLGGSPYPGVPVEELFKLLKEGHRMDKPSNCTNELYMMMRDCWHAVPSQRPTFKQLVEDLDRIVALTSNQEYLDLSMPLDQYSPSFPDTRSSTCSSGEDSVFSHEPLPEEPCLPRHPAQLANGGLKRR
How it was run: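 Recombinant kinases (PDGFr-β, FGFr-1, c-Src), enzyme inhibition IC50. Mean of at least two separate determinations, each done in triplicate; replicate values typically varied under 30%.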

[12] = target: Proto-oncogene tyrosine-protein kinase Src (Gallus gallus, UniProt P00523); test: Inhibition of avian c-Src tyrosine kinase
[13] = tested on: C6; test: Difference in days for treated (T) and control (C) C6 glioma cell tumors to reach 750 mg in mice at 10 mg/kg peroral dose, days 1-15 administration; assay type: functional, Mus musculus; conditions: route oral; how it was run: as §1
[14] = tested on: Mus musculus; test: Net reduction in tumor burden between the first and last treatments of PDGF-transfected fibroblast cells in mice at 12 mg/kg peroral dose, days 1-15 administration; assay type: functional; conditions: route oral; how it was run: as §2
[15] = tested on: MCF7; test: Weight change for MCF-7 cell tumors in mice at 5 mg/kg peroral dose, days 1-15 administration; assay type: functional, organism-based; set-up: dose 5 mg/kg; conditions: Mus musculus
How it was run: (§4)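 Tumor-bearing nude mice (NCr nu/nu, 18–22 g, 6–8 per group) were implanted in the right axilla with tumor fragments on day 0 and dosed by average cage weight. Vehicle was 50 mM sodium lactate pH 4.0, or 0.5% methyl cellulose suspension; cisplatin was given in saline. Host body weight change is given as the maximum treatment-related weight loss.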

[16] = tested on: MCF7; test: Ratio of treated and control MCF-7 tumor mass in mice at 5 mg/kg peroral dose, days 1-15 administration; assay type: functional, Mus musculus; conditions: route oral; how it was run: as §3
[17] = target: Platelet-derived growth factor receptor beta (Mus musculus, UniProt P05622); test: Inhibitory concentration was evaluated against Platelet-derived growth factor receptor beta (PDGFr) tyrosine kinase
Chain of Platelet-derived growth factor receptor beta (P05622 whole entry): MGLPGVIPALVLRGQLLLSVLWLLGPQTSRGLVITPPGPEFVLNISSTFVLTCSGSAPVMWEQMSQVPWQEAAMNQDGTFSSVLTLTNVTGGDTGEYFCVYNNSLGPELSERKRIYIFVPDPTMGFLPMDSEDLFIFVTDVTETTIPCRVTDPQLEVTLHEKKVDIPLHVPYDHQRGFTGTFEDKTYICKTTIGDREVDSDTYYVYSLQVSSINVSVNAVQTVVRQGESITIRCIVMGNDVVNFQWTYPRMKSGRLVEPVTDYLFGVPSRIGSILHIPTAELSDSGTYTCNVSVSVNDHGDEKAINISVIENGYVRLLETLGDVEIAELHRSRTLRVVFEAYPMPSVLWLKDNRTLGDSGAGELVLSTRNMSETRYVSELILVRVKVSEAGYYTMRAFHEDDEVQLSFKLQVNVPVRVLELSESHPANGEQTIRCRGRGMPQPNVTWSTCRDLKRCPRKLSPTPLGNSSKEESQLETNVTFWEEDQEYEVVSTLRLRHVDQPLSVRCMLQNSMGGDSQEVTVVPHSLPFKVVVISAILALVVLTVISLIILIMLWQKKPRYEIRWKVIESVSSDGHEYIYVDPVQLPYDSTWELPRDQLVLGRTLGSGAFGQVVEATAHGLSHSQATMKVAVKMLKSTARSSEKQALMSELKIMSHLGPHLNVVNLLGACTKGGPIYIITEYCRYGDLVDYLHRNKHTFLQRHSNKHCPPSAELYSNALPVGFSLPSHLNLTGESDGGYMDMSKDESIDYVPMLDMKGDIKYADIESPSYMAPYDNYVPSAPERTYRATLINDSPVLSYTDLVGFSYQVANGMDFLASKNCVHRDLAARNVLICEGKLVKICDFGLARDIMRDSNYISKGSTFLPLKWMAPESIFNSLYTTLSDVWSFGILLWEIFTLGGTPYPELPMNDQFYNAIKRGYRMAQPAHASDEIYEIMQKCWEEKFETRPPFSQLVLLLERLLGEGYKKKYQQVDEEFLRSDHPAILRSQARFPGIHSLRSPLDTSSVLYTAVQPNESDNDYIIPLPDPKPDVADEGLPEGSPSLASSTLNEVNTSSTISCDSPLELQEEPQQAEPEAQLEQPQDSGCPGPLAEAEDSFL

[18] = tested on: HT-29; test: Difference in days for treated (T) and control (C) HT-29 cell tumors to reach 750 mg in mice at […] peroral dose, days 15-29 administration; assay type: functional, Mus musculus; conditions: route oral
[19] = tested on: C6; test: C6 cell growth in soft agar with discontinued treatment; assay type: functional, cell-based, Rattus norvegicus; conditions: Rattus norvegicus, C6
How it was run: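 C6 rat glioma cells given 3-day exposure to a concentration series, then washed free of inhibitor and plated in drug-free soft agar; colonies stained and counted after two weeks. IC50; mean of two experiments, each in duplicate.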

[20] = tested on: COLO 205; test: Weight change of COLO 205 cell tumors in mice at […] peroral dose, days 9-23 administration; assay type: functional, organism-based; set-up: dose 8.9 mg/kg; conditions: Mus musculus
[21] = tested on: C6; test: C6 cell growth in soft agar with continuous treatment; assay type: functional, cell-based, Rattus norvegicus; conditions: Rattus norvegicus, C6
How it was run: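 C6 rat glioma cells (F10 Ham's with 15% horse serum, 2.5% fetal calf serum) exposed 3 days to a concentration series, then plated in soft agar with compound still present at the same concentration; colonies stained and counted after two weeks. IC50; mean of two experiments, each in duplicate.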

[22] = tested on: A-431; test: Weight change of A431 cell tumors in mice at 5 mg/kg peroral dose, days 7-21 administration; assay type: functional, Mus musculus; conditions: route oral; how it was run: as §4
[23] = tested on: C6; test: Inhibition of C6 cell proliferation in sulforhodamine B assay; assay type: functional, cell-based, Rattus norvegicus; conditions: Rattus norvegicus, C6
How it was run: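 C6 rat glioma cells (F10 Ham's, 15% horse serum, 2.5% fetal calf serum) seeded and allowed 24 h to attach, then given serial 2-fold compound dilutions; 4 d at 37 °C, 5% CO2; growth read by sulforhodamine B staining. IC50; mean of two experiments, each in triplicate.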

[24] = tested on: SK-OV-3; test: Ratio of treated and control SKOV-3 cell tumor mass in mice at […] peroral dose, days 15-29 administration; assay type: functional; conditions: route oral
[25] = tested on: SK-OV-3; test: Difference in days for treated (T) and control (C) SKOV-3 cell tumors to reach 750 mg in mice at […] peroral dose, days 15-29 administration; assay type: functional; conditions: route oral
[26] = tested on: Mus musculus; test: Weight change in PDGF-transfected mouse fibroblasts in mice at 12 mg/kg peroral dose, days 1-15 administration; assay type: functional; conditions: route oral; how it was run: as §4
[27] = tested on: C6; test: Weight change of C6 glioma tumor cells in mice at 10 mg/kg peroral dose, days 1-15 administration; assay type: functional, Mus musculus; conditions: route oral; how it was run: as §4
[28] = tested on: Mus musculus; test: Ratio of treated and control PDGF-transfected mouse fibroblast tumor mass in mice at 12 mg/kg peroral dose, days 1-15 administration; assay type: functional; conditions: route oral; how it was run: as §3
[29] = tested on: NIH3T3; test: Growth of NIH3T3 cell colonies in soft agar with discontinued treatment; assay type: functional, cell-based; conditions: Mus musculus
How it was run: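 PDGF-B-transfected NIH3T3 (NIH3T3/PDGF) cells exposed 3 days to a concentration series, washed free of inhibitor, plated in drug-free soft agar; colonies stained and counted after two weeks. IC50; mean of two experiments, each in duplicate.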

[30] = tested on: HT-29; test: Weight change of HT-29 cell tumors in mice at […] peroral dose, days 15-29 administration; assay type: functional, organism-based; set-up: dose 8.3 mg/kg; conditions: Mus musculus
[31] = tested on: A-431; test: Net reduction in tumor burden between first and last treatments of A431 cell tumors in mice at 5 mg/kg peroral dose, days 7-21 administration; assay type: functional, Mus musculus; conditions: route oral; how it was run: as §2
[32] = tested on: Mus musculus; test: Difference in days for treated (T) and control (C) PDGF-transfected mouse fibroblast tumors to reach 750 mg in mice at 12 mg/kg peroral dose, days 1-15 administration; assay type: functional; conditions: route oral; how it was run: as §1
[33] = tested on: C6; test: Net reduction in tumor burden between first and last treatments of C6 glioma cell tumors in mice at 10 mg/kg peroral dose, days 1-15 administration; assay type: functional, Mus musculus; conditions: route oral; how it was run: as §2
[34] = target: Platelet-derived growth factor receptor (Mus musculus, UniProt P05622+P26618); test: Inhibition of PDGF-induced autophosphorylation of PDGF-R in NIH3T3 cells
[35] = tested on: COLO 205; test: Difference in days for treated (T)and control (C) COLO 205 cell tumors to reach 750 mg in mice at […] peroral dose, days 9-23 administration; assay type: functional, Mus musculus; conditions: route oral
[36] = tested on: NIH3T3; test: Growth of NIH3T3 cell colonies in soft agar with continuous treatment; assay type: functional, cell-based; conditions: Mus musculus
How it was run: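 Soft agar cloning used PDGF-B-transfected NIH3T3 (NIH3T3/PDGF) cells. Cells were exposed 3 days to a concentration series, then plated in soft agar with the matching compound concentration kept present. Colonies were stained and counted after two weeks. IC50; mean of two experiments, each in duplicate.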

Work on `CCN(CC)CCOc1ccc(Nc2ncc3cc(-c4c(Cl)cccc4Cl)c(=O)n(CC)c3n2)cc1` yielded a T-C [1] of 3.3 days, a T-C [2] of 18.3 days and a Ratio [3] of 57%. For the same compound, the Weight change [4] was “Weight gain”, the IC50 [5] was 1 nM and the Net cell kill [6] was 0.2 log10. For the same compound, the pIC50 [7] was 6.39, the Ratio [8] was 96% and the Ratio [9] was 56%. It also gave a Net cell kill [10] of -0.2 log10, a pIC50 [11] of 7.52 and a pIC50 [12] of 7.77. The T-C [13] was 3 days, the Net cell kill [14] was -1.2 log10 and the Weight change [15] was “Weight gain”. The Ratio [16] was 51%, the pIC50 [17] was 6.82 and the T-C [18] was -4.8 days. For the same compound, the pIC50 [19] was 6.40, the Weight change [20] was “Weight gain” and the pIC50 [21] was 6.92. It also gave a Weight change [22] of -2.7 g, a pIC50 [23] of 6.46 and a Ratio [24] of 106%. The T-C [25] was -0.8 days, the Weight change [26] was -2.6 g and the Weight change [27] was -1.2 g. The Ratio [28] was 13%, the pIC50 [29] was 7.77 and the Weight change [30] was “Weight gain”. It also gave a Net cell kill [31] of -0.6 log10, a T-C [32] of 5.9 days and a Net cell kill [33] of -0.9 log10. It also gave a pIC50 [34] of 8.77, a T-C [35] of 10.3 days and a pIC50 [36] of 8.82.
